Laboratory results as given in ChEMBL document CHEMBL4715682, “Potent trifluoromethoxy, trifluoromethylsulfonyl, trifluoromethylthio and pentafluorosulfanyl containing (1,3,4-oxadiazol-2-yl)benzamides against drug-resistant Gram-positive bacteria” (RSC Med Chem, 2020).
In brackets after ≈: the same amount, converted by molar mass. Activity calls are given as the source filed them. No cut-off for these calls is given here.

Columns and labels:
Staphylococcus aureus [1] = assay: Antibacterial activity against Staphylococcus aureus ATCC 25923 assessed as inhibition of visible bacterial growth incubated for 18 to 20 hrs by CLSI method; type: functional; conditions: time 18-20 hrs
Method in brief: (§1)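 CLSI broth microdilution. Strains grown aerobically overnight on tryptic soy agar at 37 °C, adjusted to 0.5 McFarland and diluted in cation-adjusted Mueller–Hinton broth to about 5×10^5 CFU/mL. Compounds and control drugs serially diluted across the plate. Incubated aerobically at 37 °C for 18-20 h. MIC is the lowest concentration with no visible growth.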

Staphylococcus aureus [2] = assay: Antibacterial activity against methicillin-resistant Staphylococcus aureus ATCC 33592 assessed as inhibition of visible bacterial growth incubated for 18 to 20 hrs by CLSI method; type: functional; conditions: time 18-20 hrs; method in brief: as §1
Staphylococcus aureus [3] = assay: Antibacterial activity against methicillin-sensitive Staphylococcus aureus ATCC 6538 assessed as inhibition of visible bacterial growth incubated for 18 to 20 hrs by CLSI method; type: functional; conditions: time 18-20 hrs; method in brief: as §1
Staphylococcus aureus [4] = assay: Antibacterial activity against methicillin-sensitive Staphylococcus aureus NRS 107 assessed as inhibition of visible bacterial growth incubated for 18 to 20 hrs by CLSI method; type: functional; conditions: time 18-20 hrs; method in brief: as §1
Staphylococcus aureus [5] = assay: Antibacterial activity against methicillin-resistant Staphylococcus aureus NRS 119 assessed as inhibition of visible bacterial growth incubated for 18 to 20 hrs by CLSI method; type: functional; conditions: time 18-20 hrs; method in brief: as §1
Staphylococcus aureus [6] = assay: Antibacterial activity against methicillin-resistant Staphylococcus aureus NRS382 assessed as inhibition of visible bacterial growth incubated for 18 to 20 hrs by CLSI method; type: functional; conditions: time 18-20 hrs; method in brief: as §1
Staphylococcus aureus [7] = assay: Antibacterial activity against methicillin-resistant Staphylococcus aureus NRS383 assessed as inhibition of visible bacterial growth incubated for 18 to 20 hrs by CLSI method; type: functional; conditions: time 18-20 hrs; method in brief: as §1
Staphylococcus aureus [8] = assay: Antibacterial activity against methicillin-resistant Staphylococcus aureus NRS384 assessed as inhibition of visible bacterial growth incubated for 18 to 20 hrs by CLSI method; type: functional; conditions: time 18-20 hrs; method in brief: as §1
Staphylococcus aureus [9] = assay: Antibacterial activity against methicillin-resistant Staphylococcus aureus NRS123 assessed as inhibition of visible bacterial growth incubated for 18 to 20 hrs by CLSI method; type: functional; conditions: time 18-20 hrs; method in brief: as §1
Staphylococcus aureus [10] = assay: Antibacterial activity against methicillin-resistant Staphylococcus aureus NRS385 assessed as inhibition of visible bacterial growth incubated for 18 to 20 hrs by CLSI method; type: functional; conditions: time 18-20 hrs; method in brief: as §1
Staphylococcus aureus [11] = assay: Antibacterial activity against methicillin-resistant Staphylococcus aureus NRS386 assessed as inhibition of visible bacterial growth incubated for 18 to 20 hrs by CLSI method; type: functional; conditions: time 18-20 hrs; method in brief: as §1
Staphylococcus aureus [12] = assay: Antibacterial activity against methicillin-resistant Staphylococcus aureus NRS387 assessed as inhibition of visible bacterial growth incubated for 18 to 20 hrs by CLSI method; type: functional; conditions: time 18-20 hrs; method in brief: as §1
Staphylococcus aureus [13] = assay: Antibacterial activity against methicillin-resistant Staphylococcus aureus NRS483 assessed as inhibition of visible bacterial growth incubated for 18 to 20 hrs by CLSI method; type: functional; conditions: time 18-20 hrs; method in brief: as §1
Staphylococcus aureus [14] = assay: Antibacterial activity against methicillin-resistant Staphylococcus aureus NRS484 assessed as inhibition of visible bacterial growth incubated for 18 to 20 hrs by CLSI method; type: functional; conditions: time 18-20 hrs; method in brief: as §1
Staphylococcus aureus [15] = assay: Antibacterial activity against vancomycin-resistant Staphylococcus aureus 10 assessed as inhibition of visible bacterial growth incubated for 18 to 20 hrs by CLSI method; type: functional; conditions: time 18-20 hrs; method in brief: as §1
Staphylococcus aureus [16] = assay: Antibacterial activity against vancomycin-resistant Staphylococcus aureus 12 assessed as inhibition of visible bacterial growth incubated for 18 to 20 hrs by CLSI method; type: functional; conditions: time 18-20 hrs; method in brief: as §1
[17] = system: Staphylococcus epidermidis; assay: Antibacterial activity against Staphylococcus epidermidis NRS101 assessed as inhibition of visible bacterial growth incubated for 18 to 20 hrs by CLSI method; type: functional; conditions: time 18-20 hrs
Method in brief: (§2)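 Broth microdilution per CLSI. Strains grown aerobically overnight on TSA at 37 °C, suspended to 0.5 McFarland, diluted in CAMHB to about 5×10^5 CFU/mL. Agents serially diluted across plate; aerobic incubation 37 °C for 18-20 h. MIC = lowest concentration completely preventing visible growth.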

Streptococcus pneumoniae [18] = assay: Antibacterial activity against cephalosporin-resistant Streptococcus pneumoniae ATCC 51916 assessed as inhibition of visible bacterial growth incubated for 18 to 20 hrs by CLSI method; type: functional; conditions: time 18-20 hrs; method in brief: as §1
Streptococcus pneumoniae [19] = assay: Antibacterial activity against […] Streptococcus pneumoniae ATCC 700677 assessed as inhibition of visible bacterial growth incubated for 18 to 20 hrs by CLSI method; type: functional; conditions: time 18-20 hrs; method in brief: as §1
Enterococcus faecalis [20] = assay: Antibacterial activity against vancomycin- resistant Enterococcus faecalis ATCC 51299 assessed as inhibition of visible bacterial growth incubated for 18 to 20 hrs by CLSI method; type: functional; conditions: time 18-20 hrs; method in brief: as §1
Enterococcus faecalis [21] = assay: Antibacterial activity against vancomycin- resistant Enterococcus faecalis ATCC 700221 assessed as inhibition of visible bacterial growth incubated for 18 to 20 hrs by CLSI method; type: functional; conditions: time 18-20 hrs; method in brief: as §1
Listeria monocytogenes = assay: Antibacterial activity against Listeria monocytogenes ATCC 19111 assessed as inhibition of visible bacterial growth incubated for 18 to 20 hrs by CLSI method; type: functional; conditions: time 18-20 hrs; method in brief: as §2
Escherichia coli = assay: Antibacterial activity against Escherichia coli ATCC 25404 assessed as inhibition of visible bacterial growth at 16 ug/ml incubated for 18 to 20 hrs by CLSI method; type: functional, organism-based; conditions: B ATCC 25404, dose 16.0 µg/ml, time 18-20 hrs; method in brief: as §1
Pseudomonas aeruginosa = assay: Antibacterial activity against Pseudomonas aeruginosa ATCC 27853 assessed as inhibition of visible bacterial growth at 16 ug/ml incubated for 18 to 20 hrs by CLSI method; type: functional, organism-based; conditions: dose 16.0 µg/ml, time 18-20 hrs; method in brief: as §1
Acinetobacter baumannii = assay: Antibacterial activity against Acinetobacter baumannii ATCC 19606 RW4 assessed as inhibition of visible bacterial growth at 16 ug/ml incubated for 18 to 20 hrs by CLSI method; type: functional, organism-based; conditions: ATCC 19606 = CIP 70.34 = JCM 6841 RW4, dose 16.0 µg/ml, time 18-20 hrs; method in brief: as §1
Caco-2 = assay: Cytotoxicity against human Caco2 cells assessed as reduction in cell viability at 128 ug/ml incubated for 2 hrs by MTS assay; type: cell-based; conditions: caco-2, 2 h, dose 128 µg/ml
[22] = Hemolytic activity in human RBC at 128 ug/ml incubated for 60 mins relative to control; type: ADME, cell-based, Erythrocyte; conditions: red blood cells (erythrocytes), dose 128 µg/ml, read-out: Activity
Method in brief: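 Single-donor human erythrocytes as a 5% v/v suspension in PBS. Compounds serially diluted in PBS, in triplicate, and incubated with RBCs at 37 °C for 60 min. PBS served as the negative control and Triton-X as the positive control. Samples spun at 4,000 rpm for 5 min and supernatant absorbance read at 540 nm. Percent hemolysis = 100×(sample−negative)/(positive−negative).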

Staphylococcus aureus [23] = assay: Synergistic antibacterial activity against methicillin-resistant Staphylococcus aureus ATCC 33592 assessed as fractional inhibitory concentration index in presence of linezolid by checkerboard assay; type: functional
Staphylococcus aureus [24] = assay: Synergistic antibacterial activity against methicillin-resistant Staphylococcus aureus ATCC 33592 assessed as fractional inhibitory concentration index in presence of methicillin by checkerboard assay; type: functional
Staphylococcus aureus [25] = assay: Synergistic antibacterial activity against methicillin-resistant Staphylococcus aureus ATCC 33592 assessed as fractional inhibitory concentration index in presence of daptomycin by checkerboard assay; type: functional
Staphylococcus aureus [26] = assay: Synergistic antibacterial activity against methicillin-resistant Staphylococcus aureus ATCC 33592 assessed as fractional inhibitory concentration index in presence of Vancomycin; type: functional
Staphylococcus aureus [27] = assay: Bacteriostatic activity against methicillin-resistant Staphylococcus aureus ATCC 33592 assessed as reduction in bacterial growth incubated for 18 hrs by CLSI method; type: functional
Staphylococcus aureus [28] = assay: Antibacterial activity against methicillin-resistant Staphylococcus aureus ATCC 33592 assessed as reduction in bacterial count at 3 x MIC incubated upto 24 hrs by time kill analysis; type: functional; conditions: time hrs <=24
Method in brief: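 Time-kill assay. […] Samples taken at 0, 2, 4, 8, 12 and 24 h, serially diluted in PBS and plated on tryptic soy agar. Viable CFU/mL counted after 18-20 h at 37 °C.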

J774 = assay: Cytotoxicity against mouse J774 cells assessed as reduction in cell viability at 32 ug/ml incubated for 24 hrs by MTS assay; type: cell-based; conditions: j774, 24 h, dose 32 µg/ml

O=C(Nc1nnc(-c2cccs2)o1)c1ccc(OC(F)(F)F)cc1
MIC (Staphylococcus aureus [1]): 1 µg/mL (≈ 2.81 µM) | MIC (Staphylococcus aureus [2]): 1 µg/mL (≈ 2.81 µM) | MIC (Staphylococcus aureus [3]): 1 µg/mL (≈ 2.81 µM) | MIC (Staphylococcus aureus [4]): 1 µg/mL (≈ 2.81 µM) | MIC (Staphylococcus aureus [5]): 1 µg/mL (≈ 2.81 µM) | MIC (Staphylococcus aureus [6]): 1 µg/mL (≈ 2.81 µM) | MIC (Staphylococcus aureus [7]): 2 µg/mL (≈ 5.63 µM) | MIC (Staphylococcus aureus [8]): 0.5 µg/mL (≈ 1.41 µM) | MIC (Staphylococcus aureus [9]): 1 µg/mL (≈ 2.81 µM) | MIC (Staphylococcus aureus [10]): 2 µg/mL (≈ 5.63 µM) | MIC (Staphylococcus aureus [11]): 1 µg/mL (≈ 2.81 µM) | MIC (Staphylococcus aureus [12]): 2 µg/mL (≈ 5.63 µM) | MIC (Staphylococcus aureus [13]): 1 µg/mL (≈ 2.81 µM) | MIC (Staphylococcus aureus [14]): 0.5 µg/mL (≈ 1.41 µM) | MIC (Staphylococcus aureus [15]): 1 µg/mL (≈ 2.81 µM) | MIC (Staphylococcus aureus [16]): 1 µg/mL (≈ 2.81 µM) | MIC [17]: 0.5 µg/mL (≈ 1.41 µM) | MIC (Streptococcus pneumoniae [18]): 2 µg/mL (≈ 5.63 µM) | MIC (Streptococcus pneumoniae [19]): 1 µg/mL (≈ 2.81 µM) | MIC (Enterococcus faecalis [20]): 8 µg/mL (≈ 22.5 µM) | MIC (Enterococcus faecalis [21]): 4 µg/mL (≈ 11.3 µM) | MIC (Listeria monocytogenes): 2 µg/mL (≈ 5.63 µM) | inhibition (Escherichia coli): inactive | inhibition (Pseudomonas aeruginosa): inactive | inhibition (Acinetobacter baumannii): inactive | Activity (Caco-2): Non-Toxic | hemolysis at 1 h, 128 ug/ml [22]: 20% | fractional inhibitory concentration index (FICI) (Staphylococcus aureus [23]): 1.25 | fractional inhibitory concentration index (FICI) (Staphylococcus aureus [24]): 0.63 | fractional inhibitory concentration index (FICI) (Staphylococcus aureus [25]): 0.5 | fractional inhibitory concentration index (FICI) (Staphylococcus aureus [26]): 1.06 | MBC (Staphylococcus aureus [27]): > 128 µg/mL | Activity (Staphylococcus aureus [28]): 0.69 log10CFU/ml | Activity (J774): Non-Toxic
